The results in this text go back to PubChem BioAssay.

The nature of experiment [1]: reducers of endogenous Her2 protein level, primary screen, SKBR3 breast tumor cells, AlphaScreen, ATP viability (AID 461;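 active = Her2 level under about 52% in both replicate screens, with viability over 70% of control, limit read from the data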;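 as to Her2 level: lower value means less Her2 protein in the cells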;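 as to viability: percent of carrier control wells set as 100% viability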). The note with it: 18-24 h, measured here: SKBR3 viability, ATP luminescence, at 10 µM.
The target in experiment [2] is Receptor tyrosine-protein kinase erbB-2 (Homo sapiens) (UniProt P04626). Described as above. Conditions: 18-24 h, at 10 µM, stronger effect = lower value.
Sequence of Receptor tyrosine-protein kinase erbB-2 (Homo sapiens) (P04626 whole entry, looked up): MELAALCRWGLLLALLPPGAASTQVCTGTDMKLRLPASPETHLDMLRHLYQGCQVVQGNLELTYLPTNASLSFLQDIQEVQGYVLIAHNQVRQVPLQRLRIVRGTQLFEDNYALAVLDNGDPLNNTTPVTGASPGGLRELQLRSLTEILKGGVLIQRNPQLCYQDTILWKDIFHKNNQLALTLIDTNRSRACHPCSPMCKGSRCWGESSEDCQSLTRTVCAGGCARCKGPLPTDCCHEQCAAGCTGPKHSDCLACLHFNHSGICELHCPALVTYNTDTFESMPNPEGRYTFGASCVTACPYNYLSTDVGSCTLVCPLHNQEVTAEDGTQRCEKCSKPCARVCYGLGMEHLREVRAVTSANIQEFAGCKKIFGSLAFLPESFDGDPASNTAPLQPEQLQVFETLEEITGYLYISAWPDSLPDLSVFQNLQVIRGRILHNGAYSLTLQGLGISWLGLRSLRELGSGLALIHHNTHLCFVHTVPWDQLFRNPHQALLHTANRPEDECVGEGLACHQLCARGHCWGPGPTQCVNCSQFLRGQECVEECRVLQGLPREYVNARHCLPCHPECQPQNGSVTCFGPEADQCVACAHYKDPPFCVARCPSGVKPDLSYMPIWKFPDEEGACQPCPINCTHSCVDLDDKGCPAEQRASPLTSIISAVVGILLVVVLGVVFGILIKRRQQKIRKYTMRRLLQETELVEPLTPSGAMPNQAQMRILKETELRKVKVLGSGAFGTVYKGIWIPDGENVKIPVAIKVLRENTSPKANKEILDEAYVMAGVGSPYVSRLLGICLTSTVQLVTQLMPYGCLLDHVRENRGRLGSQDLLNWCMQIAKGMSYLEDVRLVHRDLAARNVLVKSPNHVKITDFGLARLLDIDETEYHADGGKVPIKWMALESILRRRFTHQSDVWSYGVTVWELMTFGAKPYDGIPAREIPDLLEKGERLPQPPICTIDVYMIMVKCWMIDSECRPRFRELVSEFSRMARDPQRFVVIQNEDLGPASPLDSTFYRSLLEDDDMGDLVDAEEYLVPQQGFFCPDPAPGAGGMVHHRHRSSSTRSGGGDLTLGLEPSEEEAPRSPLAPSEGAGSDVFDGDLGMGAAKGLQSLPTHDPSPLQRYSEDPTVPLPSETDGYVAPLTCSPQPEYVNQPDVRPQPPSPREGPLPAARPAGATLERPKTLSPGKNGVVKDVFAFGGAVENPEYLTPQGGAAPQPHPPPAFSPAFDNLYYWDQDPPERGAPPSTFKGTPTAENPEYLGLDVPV
The nature of experiment [3]: SK-BR-3 cell growth inhibitors, pilot screen, 24 h, human (AID 572;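 active = viability at or below 10% of carrier control in both of two separate runs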;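 also: compound exposure lasted between 18 and 24 h rather than exactly 24 h; 100% = carrier-treated control wells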). The note with it: SK-BR-3 viability, CellTiter-Glo luminescence, at 10 µM, stronger effect = lower value.
Experiment [4] in a line: HUVEC growth inhibition – cell-based, human, primary screen (AID 575;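 active = viability at or below 30% in both replicate assays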;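 also: 100% = median of untreated cell wells with 0.1% DMSO on each plate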). The note with it: HUVEC proliferation, CellTiter-Glo luminescence, 72 h; at 10 µM; stronger effect = lower value. The procedure, abridged:
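System: primary human umbilical vein endothelial cells; Quantity: 1250 endothelial cells in each well; Buffer or medium: supplemented EBM, 2% fetal bovine serum; Doses: one dose, 10 µM final, 0.1% DMSO; Incubation: 72 h compound incubation; Technique: ATP-based CellTiter-Glo luminescent read; Evaluation: percent of median DMSO-control luminescence; Controls: vehicle and MePR control wells.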

The nature of experiment [5]: growth inhibitors of H69AR lung tumor, primary screen, human, duplicate replicates (AID 580;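 active = viability at or under a set limit in both replicates, limit being median viability minus 3 SD, cut at about 48% in these data, passing the limit was not always enough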;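 also: 100% = mean luminescence of untreated wells and 0% = no signal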). Conditions: H69AR lung tumor cells viability, ATP luminescence, 72 h; at 10 µM; stronger effect = lower value.
The nature of experiment [6]: reversal of MRP1-mediated doxorubicin resistance, pilot screen, H69AR cells, doxorubicin co-treatment (AID 601;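 active = viability loss from added drug above about 55%, and viability with drug at most 40%, in both replicates, limit read from the data, passing the limit was not always enough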). The note with it: CellTiter-Glo, 72 h, at 10 µM; for differential viability (reversal): stronger effect = higher value.
Experiment [7] can be described thus: 384-well plate pilot, post-Golgi transport modulator project, inhibition of yeast transport mutant growth (AID 636; in the data active = inhibition above about 31%). Conditions: absorbance 615 nm, about 18 h, stronger effect = higher value.
A short description of experiment [8]: growth suppression of yeast trafficking mutant, preliminary HTS, modulators of trafficking downstream of Golgi apparatus project, 1536-format plate, OD 615 nm (AID 637). Conditions: yeast transport mutant growth, absorbance 615 nm, 18 h; stronger effect = higher value.
The mark [9] stands for this setting: H69AR cells + 2 uM doxorubicin, measured here: viability with 2 uM doxorubicin, stronger effect = lower value.
[10] abbreviates: H69AR cells, compound alone cytotoxicity.

Calls of active or inactive are those of the source. Rule as the data show it, unless noted: active = inhibition above about 30%; inactive = the rest.

With `Cc1ccc(NC(=O)Cn2cccc2)cc1Cl`, the viability in experiment [1] was 94%; in experiment [3] it was 94% (inactive); in experiment [4], 98.5% (inactive); in experiment [5], 96.3% (inactive); in experiment [6] (setting [9]), 78.5%; in experiment [6] (setting [10]), 96.3%. Also, the Her2 level in experiment [2] was 85% (inactive). Further, the differential viability (reversal) in experiment [6] (H69AR cells + 2 uM doxorubicin) is 17.9% (inactive). Moreover, the inhibition in experiment [7] was -5.95% (inactive); in experiment [8] it was -3.67% (inactive).
As to `N#Cc1c(/N=C/c2cccs2)sc2c1CCCCC2`, the viability in experiment [1] was 98.5%; in experiment [3] it was 98.5% (inactive); in experiment [4] it was 66.5% (inactive); in experiment [5], 90.3% (inactive); in experiment [6] (setting [9]), 73.9%; in experiment [6] (setting [10]) it was 90.3%. Besides, the Her2 level in experiment [2] was 88.5% (inactive). Moreover, in experiment [6] (H69AR cells + 2 uM doxorubicin), the differential viability (reversal) is 16.3% (inactive). The inhibition was -5.33% (inactive) in experiment [7] and 5.74% (inactive) in experiment [8].
Take `CC(C)Oc1ccc(-c2nn(-c3ccccc3)cc2/C=c2\sc3ncnn3c2=O)cc1`: the viability in experiment [1] was 84%; in experiment [3], 84% (inactive); in experiment [4] it was 71.5% (inactive); in experiment [5], 98.1% (inactive); in experiment [6] (setting [9]), 89.9%; in experiment [6] (setting [10]), 98.1%. In addition, the Her2 level in experiment [2] is 106% (inactive). The differential viability (reversal) in experiment [6] (H69AR cells + 2 uM doxorubicin) is 8.19% (inactive). For the same compound, the inhibition in experiment [7] was 5.92% (inactive); in experiment [8] it was -1.82% (inactive).
Turning to `CC(C)OC(=O)CSc1nnc(Cc2ccccc2)n1Cc1ccco1`, the viability in experiment [1] is 92.5%; in experiment [3] it was 92.5% (inactive); in experiment [4] it was 84.7% (inactive); in experiment [5], 92.4% (inactive); in experiment [6] (setting [9]), 86.3%; in experiment [6] (setting [10]) it was 92.4%. Besides, the Her2 level in experiment [2] is 91.5% (inactive). In addition, in experiment [6] (H69AR cells + 2 uM doxorubicin), the differential viability (reversal) is 6.06% (inactive). Also, the inhibition in experiment [7] was -4.27% (inactive); in experiment [8] it was 14.1% (inactive).
As for `CCn1cc(S(=O)(=O)CC(=O)Nc2ccc(OC)cc2)c2ccccc21`, the viability in experiment [1] is 104%; in experiment [3], 104% (inactive); in experiment [4] it was 105% (inactive); in experiment [5], 91.8% (inactive); in experiment [6] (setting [9]), 70.4%; in experiment [6] (setting [10]) it was 91.8%. Also, the Her2 level in experiment [2] is 88% (inactive). Further, in experiment [6] (H69AR cells + 2 uM doxorubicin), the differential viability (reversal) was 21.4% (inactive). The inhibition in experiment [7] was -1.6% (inactive); in experiment [8], 0% (inactive).
As for `N#Cc1cc2sc3nnc(-c4ccncc4)n3c2cc1C#N`, the viability in experiment [1] is 112%; in experiment [3] it was 112% (inactive); in experiment [4], 37.8% (inactive); in experiment [5] it was 32.3% (active); in experiment [6] (setting [9]) it was 50.5%; in experiment [6] (setting [10]) it was 32.3%. Besides, the Her2 level in experiment [2] was 35.5% (active). In addition, in experiment [6] (H69AR cells + 2 uM doxorubicin), the differential viability (reversal) was -18.2% (inactive). For the same compound, the inhibition was -1.71% (inactive) in experiment [7] and 7.94% (inactive) in experiment [8].
`O=C(CCn1c(=S)[nH]c2cc3c(cc2c1=O)OCO3)N1CCN(C2CCCCC2)CC1`: the viability in experiment [1] was 90.5%; in experiment [3], 90.5% (inactive); in experiment [4] it was 93.8% (inactive); in experiment [5], 90% (inactive); in experiment [6] (setting [9]) it was 92.8%; in experiment [6] (setting [10]) it was 90%. Also, the Her2 level in experiment [2] is 82.5% (inactive). The differential viability (reversal) in experiment [6] (H69AR cells + 2 uM doxorubicin) is -2.85% (inactive). Further, the inhibition in experiment [7] is -5.54% (inactive); in experiment [8] it was -0.66% (inactive).
`COCCn1c(SCC(=O)Nc2cccc(OC)c2)nnc1-c1ccc(Cl)cc1`: the viability is 98.5% in experiment [1]; 98.5% (inactive) in experiment [3]; 97% (inactive) in experiment [4]; 84.1% (inactive) in experiment [5]; 89.3% in experiment [6] (setting [9]); 84.1% in experiment [6] (setting [10]). The Her2 level in experiment [2] was 71.5% (inactive). Besides, the differential viability (reversal) in experiment [6] (H69AR cells + 2 uM doxorubicin) is -5.18% (inactive). The inhibition was -6.4% (inactive) in experiment [7] and 0.98% (inactive) in experiment [8].
Regarding `COc1cc(C(=O)Nc2ccc3c(c2)C(=O)N(CCC(=O)O)C3=O)cc(OC)c1OC`, the viability in experiment [1] was 97.5%; in experiment [3] it was 97.5% (inactive); in experiment [4] it was 98% (inactive); in experiment [5] it was 106% (inactive); in experiment [6] (setting [9]), 100%; in experiment [6] (setting [10]), 106%. Moreover, the Her2 level in experiment [2] was 83% (inactive). Moreover, in experiment [6] (H69AR cells + 2 uM doxorubicin), the differential viability (reversal) was 5.66% (inactive). Moreover, the inhibition in experiment [7] is -3.42% (inactive); in experiment [8], -2.86% (inactive).
Take `CCCOc1ccc(OCCSc2ncccn2)cc1`: the viability in experiment [1] was 97%; in experiment [3], 97% (inactive); in experiment [4], 99.6% (inactive); in experiment [5], 102% (inactive); in experiment [6] (setting [9]), 83.1%; in experiment [6] (setting [10]) it was 102%. For the same compound, the Her2 level in experiment [2] is 91% (inactive). For the same compound, the differential viability (reversal) in experiment [6] (H69AR cells + 2 uM doxorubicin) was 18.8% (inactive). The inhibition in experiment [7] was -6.67% (inactive); in experiment [8], -0.79% (inactive).
For `COc1cccc(CN2CCN(C(=O)CC(C)C)CC2)c1`, the viability is 92.5% in experiment [1]; 92.5% (inactive) in experiment [3]; 87.4% (inactive) in experiment [4]; 86.4% (inactive) in experiment [5]; 88.7% in experiment [6] (setting [9]); 86.4% in experiment [6] (setting [10]). Besides, in experiment [2], the Her2 level is 76% (inactive). Also, in experiment [6] (H69AR cells + 2 uM doxorubicin), the differential viability (reversal) was -2.34% (inactive). In addition, the inhibition in experiment [7] was 0.77% (inactive); in experiment [8], -0.83% (inactive).
In the case of `Nn1c(SCC(=O)Nc2ccc(F)cc2)nnc1-c1cccnc1`, the viability was 90.5% in experiment [1]; 90.5% (inactive) in experiment [3]; 95.1% (inactive) in experiment [4]; 103% (inactive) in experiment [5]; 95.5% in experiment [6] (setting [9]); 103% in experiment [6] (setting [10]). Also, the Her2 level in experiment [2] was 81% (inactive). The differential viability (reversal) in experiment [6] (H69AR cells + 2 uM doxorubicin) was 7.72% (inactive). For the same compound, the values for the inhibition in experiment [7] and in experiment [8] were -0.26% (inactive) and -3.67% (inactive), respectively.
With `COCCNC(=O)C(c1cccc(OC)c1)N(Cc1cccs1)C(=O)Cn1nnc2ccccc21` (stereo not given), the viability in experiment [1] is 110%; in experiment [3] it was 110% (inactive); in experiment [4], 105% (inactive); in experiment [5], 99.2% (inactive); in experiment [6] (setting [9]) it was 94.5%; in experiment [6] (setting [10]) it was 99.2%. Moreover, in experiment [2], the Her2 level was 82% (inactive). The differential viability (reversal) in experiment [6] (H69AR cells + 2 uM doxorubicin) was 4.64% (inactive). The values for the inhibition in experiment [7] and in experiment [8] were -3.6% (inactive) and 1.48% (inactive), respectively.
`CC(=O)N(C)C1(c2nnnn2CCOC(=O)Nc2ccc(Cl)cc2)CCCCC1`: the viability in experiment [1] is 114%; in experiment [3] it was 114% (inactive); in experiment [4], 98.1% (inactive); in experiment [5] it was 104% (inactive); in experiment [6] (setting [9]), 91%; in experiment [6] (setting [10]) it was 104%. Also, in experiment [2], the Her2 level is 114% (inactive). The differential viability (reversal) in experiment [6] (H69AR cells + 2 uM doxorubicin) was 12.5% (inactive). In addition, the inhibition in experiment [7] is -1.45% (inactive); in experiment [8], -8.33% (inactive).
